According to the EternaBench riboswitch data:

Test system: MS2 coat protein
Test: apparent Kd, MS2 coat protein; higher = weaker binding; RNA-MaP array; FMN 200 µM where present
Outline: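 The apparent Kd is the median of filtered binding-curve fits, one per cluster, to green signal normalised to red-channel RNA signal and control-cluster median Fmax. The clusters were on Illumina sequencing chips, and stalled E. coli RNA polymerase had transcribed the designs on them. Titration used SNAP-549-labelled MS2 coat protein from 0.7 or 1.5 nM, doubling to 3 µM, without and then with constant ligand, in 100 mM Tris-HCl pH 7.5, 80 mM KCl, 4 mM MgCl2, BSA, DTT, yeast tRNA and Tween-20.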

[1] = designed as: OFF switch for flavin mononucleotide, no ligand
[2] = ligand present: flavin mononucleotide, designed as: OFF switch for flavin mononucleotide
[3] = designed as: ON switch for flavin mononucleotide, no ligand
[4] = ligand present: flavin mononucleotide, designed as: ON switch for flavin mononucleotide

UUACUACAUGAGGAUCACCCAUGUCAGGAUAUUGUUUAUACCUUGGAAUACGUGUCAACAAGAAGGGACUAUAU
apparent Kd [1]: 22.9 nM | apparent Kd [2]: 23.4 nM

UUACUAUAACAGAAGGCUAAAUAAUAUAUAAAUGGAGGAUAUGUUACAUGAGGAUCACCCAUGUUUCACCCACAUGAGGAUCAC
apparent Kd [1]: 13.7 nM | apparent Kd [2]: 42 nM

UUACUAUUGGAGAAGGGUCGAUAAUAUAUAAUGGCAGGAUAUCCAACAUGAGGAUCACCCAUGUUUCACCCAUAUGAGGAUCAC
apparent Kd [1]: 54.2 nM | apparent Kd [2]: 24.1 nM

UUACUUUUACAGAAGGUUUAAUAAUAUAUAAGAGAAGGAUAUGUAACAUGAGGAUCACCCAUGUUUCACCCAUAUGAGGAUCAU
apparent Kd [1]: 8.12 nM | apparent Kd [2]: 7.78 nM

UUAGAAUUGCAAGGAUAUCUUAUUUAGAUAGUAAGAGAAGGUGCUUUAUAGUUACAUGAGGAUCACCCAUGUAUUUCUUUUUAU
apparent Kd [3]: 23.1 nM | apparent Kd [4]: 19.7 nM

UUAGAAUUGUUAGGAUAUUAAUUAUUGUAUAGUAUGAUCUACAUGAGGAUCACCCAUGUUAAAUAUAAGAAGGAACGUUAGAUU
apparent Kd [1]: 57.6 nM | apparent Kd [2]: 51.3 nM

UUAGAAUUGUUAGGAUAUUAAUUAUUUUUUAGUAUGAUCUACAUGAGGAUCACCCAUGUUAAAUAUAAGAAGGAACGUUUUAUU
apparent Kd [1]: 51.8 nM | apparent Kd [2]: 52 nM

UUAGCAUACCGAGGAUAUUCAUAUAAUAAAUAAACAUGAGGAUCACCCAUGUGGCGAAAGCCUAGGGAGAAGGCGGAAUGCUAG
apparent Kd [3]: 171 nM | apparent Kd [4]: 27.2 nM

UUAGGCUUCUAGAAGGCGGUCCAGCUAGAGGACCGAGGAUAUAGGCACCUAACAUGAGGAUCACCCAUGUUAGUGAUUCCUCAA
apparent Kd [1]: 132 nM | apparent Kd [2]: 166 nM

UUAUACGUUGAGGAUAUGUCAGUUAGUAUAUUUACAGAAGGCGAUACAUGAGGAUCACCCAUGUUUAUGGGCAU
apparent Kd [1]: 213 nM | apparent Kd [2]: 149 nM

UUAUACGUUGAGGAUAUGUCAUUUAGUAUAGUUACAGAAGGCGAUACAUGAGGAUCACCCAUGUUUAUGGGCAU
apparent Kd [1]: 239 nM | apparent Kd [2]: 164 nM

UUAUAUAGAGUGAGGAUAUGCUGGUCCUUGGAUCAGCAGAAGGCACAUGAGGAUCACCCAUGUAAUAUAUUAUU
apparent Kd [1]: 22 nM | apparent Kd [2]: 38.2 nM

UUAUAUAGUGUGAGGAUAUGCUGGUCCUUGGAUCAGCAGAAGGCACAUGAGGAUCACCCAUGUAGUUAAUUAUA
apparent Kd [1]: 32 nM | apparent Kd [2]: 122 nM

UUAUGAGAGCAGGAUAUCUUAUUUUUUUUUUAAAGAGAAGGGCUCACAUGAGGAUCACCCAUGUGGUCCUAGAU
apparent Kd [1]: 42.8 nM | apparent Kd [2]: 75.6 nM

UUAUGUAUUGUAGGAUAUCAUAAGUUAUGUAUUAUAAUUGAAAUUUUGUUAUGAGAAGGACAUAUACAUGAGGAUCACCCAUGU
apparent Kd [1]: 16.6 nM | apparent Kd [2]: 14 nM

UUAUGUGUUGUAGGAUAUCAUUAGAUUUGUAAUUUAAUUGUAAUUUACAUAUGAGAAGGACAUUUACAUGAGGAUCACCCAUGU
apparent Kd [1]: 12.5 nM | apparent Kd [2]: 9.6 nM

UUAUGUUUACAAGGAUAUCAAUUAUUUAUACUUCCUACAUGAGGAUCACCCAUGUUUUUAUAUUUUGAGAAGGUGUAAUGUCGG
apparent Kd [3]: 38.5 nM | apparent Kd [4]: 35.4 nM

UUAUUAGCAGGAUAUAUCCGGGAUCACAUGAGGAUCACCCAUGUGACCGCUUGAGAUCCUAUAGAAGGGCUUUAUU
apparent Kd [1]: 30.6 nM | apparent Kd [2]: 56.3 nM

UUAUUAUAUAUAGGAUAUUGAUGUAAUUUAUUUCAAGAAGGAUAUACAUGAGGAUCACCCAUGUUGGAUAGGGUUAGUUUGUUU
apparent Kd [3]: 86.5 nM | apparent Kd [4]: 154 nM

UUAUUAUGUGUAGGAUAUGCAUAUUAUGAUUAUGCAGAAGGACAUGAGGAUCACCCAUGUAUAUUAUUAUUAUAUAUUAUAUAU
apparent Kd [1]: 13.3 nM | apparent Kd [2]: 21.1 nM

UUAUUAUGUGUAGGAUAUGCAUAUUCUUAUUAUGCAGAAGGACAUGAGGAUCACCCAUGUAUAUUAUUAUUAUAUAUUAUAUAU
apparent Kd [1]: 14.6 nM | apparent Kd [2]: 13.1 nM

UUAUUUUUACAGAAGGUUUAAUAAUAUGUAUGAGAAGGAUAUGUAACAUGAGGAUCACCCAUGUUUCAUCUAUAUGAGGAUCAU
apparent Kd [1]: 6.61 nM | apparent Kd [2]: 5.57 nM

UUAUUUUUACAGAAGGUUUAAUAAUAUGUAUGAGAAGGAUAUGUAACAUGAGGAUCACCCAUGUUUUAUCUAUAUGAGGAUCAU
apparent Kd [1]: 6.69 nM | apparent Kd [2]: 6.88 nM
